Laboratory results from PubChem BioAssay.
Inconclusive results are not listed. Calls of active or inactive are those of the source.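 The calls were made as follows, unless noted: active = viability increase at or above a cutoff of the median across tested compounds plus 3 SD (cut at about 8.5% in these data, passing the limit was not always enough); inconclusive = some gains above the cutoff, reason not given; inactive = the rest.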

Columns and labels:
[1] = OD615 S. cerevisiae growth inhibition, permissive medium, pilot counter-assay, permissive growth control for S. cerevisiae lifespan shortening project (AID 705;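 active = growth inhibition above 25% in both replicates, a cutoff set 3 SD above the mean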); conditions: OD615, 24 h, at 10 µM, hits give high values
Procedure, shortened: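 Test system: Saccharomyces cerevisiae strain carrying genetically modified DeaD replicative-lifespan system; buffer or medium: SC raffinose/galactose permissive medium; dosing: one dose 10 µM, DMSO 0.25% final; times: 24 h exposure, 30 °C; measured by: OD at 615 nm; read-out basis: growth inhibition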

[2] = Restrictive medium S. cerevisiae growth inhibition, OD615, pilot screen of yeast lifespan reduction project, restrictive growth control (AID 706;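 active = growth inhibition above a set limit, 3 SD over mean compound inhibition, in both replicates, cut at about 43% in these data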;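 also: modified DeaD lifespan yeast strain shifted to restrictive glucose medium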); conditions: OD615, 48 h, at 10 µM, hits give high values
Procedure, shortened: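 material = engineered S. cerevisiae DeaD strain | buffer or medium = glucose-based CSMM-D restrictive medium | dosing = one concentration, 10 µM final, 0.25% DMSO | schedule = 4 h pre-growth plus 48 h compound exposure, 30 °C | detection = OD615 absorbance reading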

[3] = viability gain of MRP-1-high H69AR cells under doxorubicin, pilot screen, MRP-1 activator project, CellTiter-Glo, duplicate (AID 807); conditions: H69AR viability with doxorubicin, CellTiter-Glo luminescence; at 10 µM; hits give high values;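 also: compound pretreatment 18-22 h then 72 h combined with doxorubicin; 0% = doxorubicin alone and 100% = vehicle without doxorubicin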
[4] = growth suppression of PTEN-deleted HCT116, pilot screen, cell-based, HCT116 clonal line, CellTiter-Glo (AID 824;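 active = viability at or below 27.92% in each of two runs, the all-compound median minus 4 SD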;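 also: 0% = 20 µM Hyamine control and 100% = vehicle cell control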); conditions: 60 h, at 10 µM, hits give low values
[5] = inhibitors of the yeast RAM network, pilot screen, dse1pr::URA3 reporter, 5-FOA selection (AID 869;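 active = inhibition over a set limit, the all-compound mean plus 3 SD, in both replicate runs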;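 also: 0% = DMSO wells with no growth and 100% = 10 µM 1-NA-PP1 with full growth; RAM network block rescues cells from 5-FOA so hits raise OD615 growth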); conditions: S. cerevisiae dse1pr::URA3 5-FOA growth, OD615, 2 d; at 10 µM; hits give high values; strain carries analog-sensitive mutant Cbk1 kinase
[6] = RAM signaling pathway blockade in yeast – S. cerevisiae, Pdr1DBD-CYC8 efflux-inhibited sensitized strain, primary screen (AID 1298;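 active = RAM network inhibition above 8.4% in each of two replicates, 3 SD over the compound average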;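 also: 0% = DMSO untreated cells without growth and 100% = 10 µM 1-NA-PP1 full growth; higher means more yeast growth rescued from 5-FOA killing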); conditions: S. cerevisiae cbk1-as DSE1-URA3 strain, 5-FOA growth OD615, 2 d; at 50 µM; hits give high values

COc1ccc(S(=O)(=O)N(CCc2ccccc2)CC(=O)N2CCOCC2)cc1
inactive: growth inhibition [1] -7.4% | growth inhibition [2] -6.06% | viability increase [3] -4.39% | viability [4] 96.6% | inhibition [5] 0.965% | RAM network inhibition [6] -0.36%

COc1ccccc1CNC(=O)CCS(=O)(=O)c1cccs1
inactive: growth inhibition [1] -15.9% | growth inhibition [2] -3.45% | viability increase [3] -3.06% | viability [4] 103% | inhibition [5] 1.43% | RAM network inhibition [6] 0.82%

O=C(NC1(C(F)(F)F)Oc2ccccc2O1)N1CCCC1
inactive: growth inhibition [1] -3.63% | growth inhibition [2] -7.95% | viability increase [3] -6.12% | viability [4] 81.3% | inhibition [5] 0.56% | RAM network inhibition [6] 1.58%

COc1cc(OC)cc(C(=O)Nc2cccc(C(C)=O)c2)c1
inactive: growth inhibition [1] -6.17% | growth inhibition [2] -2.38% | viability increase [3] -2.42% | viability [4] 89.9% | inhibition [5] 1.7% | RAM network inhibition [6] 1.49%

CCN(CC)C(=O)C(C)N(C#N)c1nc(NC(C)C)nc(NC(C)C)n1 (stereo not given)
inactive: growth inhibition [1] -9.32% | growth inhibition [2] -0.315% | viability increase [3] -3.7% | viability [4] 101% | inhibition [5] 0.715% | RAM network inhibition [6] 2.25%

CC(C)CC(NC(=O)C1CCC(C)CC1)C(=O)Nc1cccnc1 (stereo not given)
inactive: growth inhibition [1] -8.21% | growth inhibition [2] -12.6% | viability increase [3] -3.68% | viability [4] 89.5% | inhibition [5] 0.035% | RAM network inhibition [6] 0.05%

COC(=O)C1=C(C)NC2=C(C(=O)CC(c3cccs3)C2)C1c1ccsc1 (stereo not given)
inactive: growth inhibition [1] -7.01% | growth inhibition [2] 2.53% | viability increase [3] -6.75% | viability [4] 40.1% | inhibition [5] 1.25% | RAM network inhibition [6] 4.86%

O=C(c1ccsc1)N1CCN(C(=O)c2cccs2)CC1
inactive: growth inhibition [1] -9.91% | growth inhibition [2] 2.31% | viability increase [3] 1.13% | viability [4] 107% | inhibition [5] 2.04% | RAM network inhibition [6] 0.97%

CCN1C(=S)SC(=O)C1=C1C=C(C)N(CCO)C(C)=C1
inactive: growth inhibition [1] 1.7% | growth inhibition [2] 23.4% | viability increase [3] -2.35% | viability [4] 95.3% | inhibition [5] 1.45% | RAM network inhibition [6] 0.11%

CCn1cc(S(=O)(=O)CC(=O)NC2CCCCC2)c2ccccc21
inactive: growth inhibition [1] -9.89% | growth inhibition [2] -0.52% | viability increase [3] -1.1% | viability [4] 97.4% | inhibition [5] 1.71% | RAM network inhibition [6] 2.87%

CCn1cc(C(=O)NCCCN2CC(C)CC(C)C2)c2cc(OC)c(OC)cc2c1=O (stereo not given)
inactive: growth inhibition [1] -15.8% | growth inhibition [2] -7.97% | viability increase [3] -2.98% | viability [4] 97.5% | inhibition [5] 1.03% | RAM network inhibition [6] 3.13%

O=C(CN1CCCCC1)Nc1ccc(F)c(Cl)c1
inactive: growth inhibition [1] 5.67% | growth inhibition [2] 4.63% | viability increase [3] -2.13% | viability [4] 98.4% | inhibition [5] 1.7% | RAM network inhibition [6] -0.11%

O=C(c1ccco1)N1CCCC(c2nc(-c3ccc(S(=O)(=O)NCc4ccccc4)cc3)no2)C1 (stereo not given)
inactive: growth inhibition [1] -8.47% | growth inhibition [2] -27.3% | viability increase [3] -2.74% | viability [4] 47.4% | inhibition [5] 1.58% | RAM network inhibition [6] 3.3%

Cc1ccc(N(CC(=O)NC2CC3CCC2C3)S(C)(=O)=O)cc1C (stereo not given)
inactive: growth inhibition [1] -2.18% | growth inhibition [2] -4.39% | viability increase [3] -2.03% | viability [4] 96.8% | inhibition [5] 1.26% | RAM network inhibition [6] 5.17%

Nc1ccc(O)c(-c2nc3ccccc3s2)c1
inactive: growth inhibition [1] 2.32% | growth inhibition [2] 5.73% | viability increase [3] -7.28% | viability [4] 32.6% | inhibition [5] 2.77% | RAM network inhibition [6] 1.92%

COc1cc(S(=O)(=O)N2CCCCCC2)c(OC)cc1Br
inactive: growth inhibition [1] 0.23% | growth inhibition [2] -10.7% | viability increase [3] -0.06% | viability [4] 77.4% | inhibition [5] -0.43% | RAM network inhibition [6] 5.23%

COc1ccc(C2CC(=O)C(C=NCCO)=C(O)C2)cc1OC (stereo not given)
inactive: growth inhibition [1] -5.79% | growth inhibition [2] 4.22% | viability increase [3] 1.21% | viability [4] 105% | inhibition [5] -0.07% | RAM network inhibition [6] -0.41%

NS(=O)(=O)c1ccc(NC(=O)COC(=O)CCNC(=O)NC23CC4CC(CC(C4)C2)C3)cc1
inactive: growth inhibition [1] -10.4% | growth inhibition [2] -4.2% | viability increase [3] 0.2% | viability [4] 98.6% | inhibition [5] 0.55% | RAM network inhibition [6] 3.28%

COc1cc2[nH]c(=O)n(CCCC(=O)N3CC=C(c4ccccc4)CC3)c(=O)c2cc1OC
inactive: growth inhibition [1] -11.3% | growth inhibition [2] -6.67% | viability increase [3] -4.59% | viability [4] 80.5% | inhibition [5] 0.355% | RAM network inhibition [6] 1.8%

CCCCn1c(=NC(=O)c2ccco2)c(C(=O)OCC)cc2c(=O)n3ccccc3nc21
active: viability [4] 20.3%
inactive: growth inhibition [1] 1.16% | growth inhibition [2] 6.8% | viability increase [3] -6.94% | inhibition [5] 0.795% | RAM network inhibition [6] 1.9%

COc1ccc(N2C(=O)CCC(C(=O)N3CCCCCC3)C2c2ccc(OC)c(OC)c2)cc1 (stereo not given)
inactive: growth inhibition [1] -2.31% | growth inhibition [2] 12.9% | viability increase [3] -1.38% | viability [4] 99% | inhibition [5] 0.735% | RAM network inhibition [6] 4.47%

Cn1cnnc1SCC(=O)c1ccco1
inactive: growth inhibition [1] -5.92% | growth inhibition [2] -3.4% | viability increase [3] -1.08% | viability [4] 106% | inhibition [5] 0.79% | RAM network inhibition [6] 3.27%

O=C(NCc1cccc(F)c1)c1noc2c1CCCC2
inactive: growth inhibition [1] -12.1% | growth inhibition [2] -19.5% | viability increase [3] -4.68% | viability [4] 32.7% | inhibition [5] 0.33% | RAM network inhibition [6] 3.14%

COc1cc(/C=N/n2cnnc2)ccc1OC(=O)c1cccnc1
inactive: growth inhibition [1] -8.46% | growth inhibition [2] -8.55% | viability increase [3] -2.5% | viability [4] 97.8% | inhibition [5] 0.985% | RAM network inhibition [6] 0.57%

O=C(C1CC1)N1CCc2cc(Br)cc(S(=O)(=O)NCCN3CCOCC3)c21
inactive: growth inhibition [1] -5.94% | growth inhibition [2] -6.43% | viability increase [3] -2.94% | viability [4] 94.7% | inhibition [5] 1.69% | RAM network inhibition [6] 2.57%

Cc1ccc2nc(NC(=O)c3cccs3)sc2c1
inactive: growth inhibition [1] -2.67% | growth inhibition [2] 10.6% | viability increase [3] -4.54% | viability [4] 69.2% | inhibition [5] 1.29% | RAM network inhibition [6] 4.15%

CCNc1nc(NCC)nc(OCCNS(=O)(=O)c2cc(C)ccc2C)n1
inactive: growth inhibition [1] 7.46% | growth inhibition [2] 6.54% | viability increase [3] -2.5% | viability [4] 95.3% | inhibition [5] 0.235% | RAM network inhibition [6] 1.53%

Cc1cccc(-n2c(=O)[nH]c3c(C(N)=O)nc(-c4ccccc4Cl)nc32)c1
inactive: growth inhibition [1] -7.62% | growth inhibition [2] -0.18% | viability increase [3] -7.67% | inhibition [5] 3.09% | RAM network inhibition [6] 3.41%
active: viability [4] 11.7%

O=C1C2C3C=CC(C3)C2C(=O)N1CCN1CCN(S(=O)(=O)c2ccc3ccccc3c2)CC1 (stereo not given)
inactive: growth inhibition [1] -8.82% | growth inhibition [2] 0.84% | viability increase [3] -5.03% | viability [4] 83.5% | inhibition [5] 1.27% | RAM network inhibition [6] 3.68%

CC(=O)c1c(C(C)=O)c(C)n(-c2nc(-c3ccccc3)c(C)s2)c1C
inactive: growth inhibition [1] 0.235% | growth inhibition [2] -11% | viability increase [3] -2.37% | viability [4] 91.4% | inhibition [5] 1.21% | RAM network inhibition [6] 4.01%

COc1ccc(Oc2ccc(S(=O)(=O)N3CCCCC3)cc2S(=O)(=O)N2CCCCC2)cc1
inactive: growth inhibition [1] -4.96% | growth inhibition [2] -0.32% | viability increase [3] -3.43% | viability [4] 87.1% | inhibition [5] 1.56% | RAM network inhibition [6] 3.99%

CCCOc1nc2c(c(=O)n(C)c(=O)n2C)n1Cc1cccc2ccccc12
inactive: growth inhibition [1] -12.5% | growth inhibition [2] -0.875% | viability increase [3] -4.04% | viability [4] 57.7% | inhibition [5] 0.84% | RAM network inhibition [6] 1.64%

CCCOC(=O)c1ccc(OCC(O)Cn2c(C)nc3ccccc32)cc1 (stereo not given)
inactive: growth inhibition [1] -11.1% | growth inhibition [2] -3.87% | viability increase [3] -1.73% | viability [4] 57.2% | inhibition [5] 0.99% | RAM network inhibition [6] 6.95%

CCN(CC)C(=O)c1cn(C)c(=O)c2cc(OC)c(OC)cc12
inactive: growth inhibition [1] -12.1% | growth inhibition [2] -8.38% | viability increase [3] -4.4% | viability [4] 98.8% | inhibition [5] 0.515% | RAM network inhibition [6] -1.59%

Cc1cc(C(=O)NC(C)c2ccncc2)no1 (stereo not given)
inactive: growth inhibition [1] -12.9% | growth inhibition [2] 8.19% | viability increase [3] -2.15% | viability [4] 90.3% | inhibition [5] 1.55% | RAM network inhibition [6] 0.72%

O=c1c2c(nc3c(-c4ccccc4)c[nH]n13)CCCC2
inactive: growth inhibition [1] -7.02% | growth inhibition [2] -8.55% | viability increase [3] -5.26% | viability [4] 49.2% | inhibition [5] 1.02% | RAM network inhibition [6] 0.27%

Cc1cccc(-n2ncc3c(NCc4ccccc4)ncnc32)c1
inactive: growth inhibition [1] 5.07% | growth inhibition [2] 12.1% | viability increase [3] -5.25% | viability [4] 31.8% | inhibition [5] 1.38% | RAM network inhibition [6] 11.8%

CCCCNc1ncnc2c1cnn2-c1ccccc1
inactive: growth inhibition [1] -4.09% | growth inhibition [2] -11.2% | viability increase [3] -6.48% | viability [4] 32.4% | inhibition [5] 1.83% | RAM network inhibition [6] -0.15%

c1csc(CNc2ncnc3sccc23)c1
inactive: growth inhibition [1] 3.62% | growth inhibition [2] -3.59% | viability increase [3] -2% | viability [4] 62.7% | inhibition [5] 2.05% | RAM network inhibition [6] 4.4%

COc1ccc(OC(C)C(=O)Nc2cccc(OC)c2)cc1 (stereo not given)
inactive: growth inhibition [1] -4.58% | growth inhibition [2] -2.9% | viability increase [3] -4.64% | viability [4] 97.9% | inhibition [5] 0.625% | RAM network inhibition [6] -0.52%
